Measured values from ChEMBL document CHEMBL4265940, “Synthesis of scutellarein derivatives with antiproliferative activity and selectivity through the intrinsic pathway” (Eur J Med Chem, 2018).
The source made the active and inactive calls. The calls are words filed in the database; no cut-off is given here.

How the values were obtained:
[1] = test system: Bel-7402; experiment: Antiproliferative activity against human Bel7402 cells after 72 hrs by MTT assay; type: functional, cell-based; conditions: Bel-7402, 72 h
In short: (§1)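 Log-phase tumour cells seeded and held 24 h at 37 °C in humidified 5% CO2, then exposed to test agents for 72 h. MTT (5 mg/mL stock) added for a further 4 h, formazan dissolved in DMSO with 10 min shaking at room temperature, optical density read, IC50 calculated.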

[2] = test system: L02; experiment: Cytotoxicity against human LO2 cells assessed as decrease in cell viability after 72 hrs by MTT assay; type: cell-based; conditions: L02, 72 h
In short: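 L-O2 normal human liver cells tested for growth inhibition by MTT. Formazan was dissolved in DMSO and optical density read. IC50 values were derived.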

[3] = test system: A549; experiment: Antiproliferative activity against human A549 cells after 72 hrs by MTT assay; type: functional, cell-based; conditions: A549, 72 h; in short: as §1
[4] = test system: MCF7; experiment: Antiproliferative activity against human MCF7 cells after 72 hrs by MTT assay; type: functional, cell-based; conditions: MCF7, 72 h; in short: as §1
[5] = test system: MCF7; experiment: Induction of apoptosis in human MCF7 cells assessed as late apoptotic cells at 1.5 uM after 48 hrs by Annexin V-FITC/PI staining based flow cytometry (reference value: 1.99%); type: functional
[6] = test system: MCF7; experiment: Cell cycle arrest in human MCF7 cells assessed as accumulation at G1 phase at 3 uM after 48 hrs by propidium iodide staining based flow cytometry (reference value: 41.49%); type: functional
[7] = test system: MCF7; experiment: Induction of apoptosis in human MCF7 cells assessed as increase in caspase-9 level at 0.75 to 3 uM after 48 hrs by Western blot analysis; type: functional, cell-based
In short: (§2)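 MCF-7 cells treated 48 h at 0, 0.75, 1.5 and 3 µM, lysed, and spun at 14000 g for 10 min at 4 °C. Protein was measured by BCA and 25 µg lysate run on 12% SDS-PAGE, then transferred to nitrocellulose and blocked with 5% milk. Blots were probed overnight at 4 °C with monoclonal antibodies to Bcl-2, Bax, cyto-c, caspase-9, caspase-3 and GAPDH, with ECL detection.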

[8] = test system: MCF7; experiment: Induction of mitochondrial membrane depolarization in human MCF7 cells assessed as collapse of mitochondrial membrane potential at 3 uM after 48 hrs by JC-1 staining based flow cytometry (reference value: 1.61%); type: functional
In short: (§3)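 Log-phase MCF-7 cells treated at 0, 0.75, 1.5 and 3 µM for 48 h, washed with PBS, then stained with JC-1 in the dark per kit instructions. The percentage of cells with collapsed membrane potential was measured by flow cytometry relative to untreated control.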

[9] = test system: MCF7; experiment: Induction of apoptosis in human MCF7 cells assessed as upregulation of Bax after 48 hrs by Western blot analysis; type: functional, cell-based; in short: as §2
[10] = test system: MCF7; experiment: Induction of apoptosis in human MCF7 cells assessed as increase in cytochrome c release at 0.75 to 3 uM after 48 hrs by Western blot analysis; type: functional, cell-based; in short: as §2
[11] = test system: MCF7; experiment: Induction of apoptosis in human MCF7 cells assessed as viable cells at 1.5 uM after 48 hrs by Annexin V-FITC/PI staining based flow cytometry (reference value: 93.72%); type: functional; conditions: MCF7, 48 h, read-out: Activity
[12] = test system: MCF7; experiment: Induction of apoptosis in human MCF7 cells assessed as late apoptotic cells at 3 uM after 48 hrs by Annexin V-FITC/PI staining based flow cytometry (reference value: 1.99%); type: functional
[13] = test system: MCF7; experiment: Induction of apoptosis in human MCF7 cells assessed as early apoptotic cells at 3 uM after 48 hrs by Annexin V-FITC/PI staining based flow cytometry (reference value: 4.10%); type: functional
[14] = test system: MCF7; experiment: Cell cycle arrest in human MCF7 cells assessed as accumulation at G1 phase at 0.75 uM after 48 hrs by propidium iodide staining based flow cytometry (reference value: 41.49%); type: functional
[15] = test system: MCF7; experiment: Cell cycle arrest in human MCF7 cells assessed as accumulation at G2/M phase at 1.5 uM after 48 hrs by propidium iodide staining based flow cytometry (reference value: 22.40%); type: functional
[16] = test system: MCF7; experiment: Induction of mitochondrial membrane depolarization in human MCF7 cells assessed as collapse of mitochondrial membrane potential at 1.5 uM after 48 hrs by JC-1 staining based flow cytometry (reference value: 1.61%); type: functional; in short: as §3
[17] = test system: MCF7; experiment: Cell cycle arrest in human MCF7 cells assessed as accumulation at G2/M phase at 3 uM after 48 hrs by propidium iodide staining based flow cytometry (reference value: 22.40%); type: functional
[18] = test system: MCF7; experiment: Induction of apoptosis in human MCF7 cells assessed as early apoptotic cells at 0.75 uM after 48 hrs by Annexin V-FITC/PI staining based flow cytometry (reference value: 4.10%); type: functional
[19] = test system: MCF7; experiment: Induction of apoptosis in human MCF7 cells assessed as downregulation of Bcl-2 after 48 hrs by Western blot analysis; type: functional, cell-based; in short: as §2
[20] = test system: MCF7; experiment: Cell cycle arrest in human MCF7 cells assessed as accumulation at S phase at 0.75 uM after 48 hrs by propidium iodide staining based flow cytometry (reference value: 36.11%); type: functional
[21] = test system: MCF7; experiment: Induction of mitochondrial membrane depolarization in human MCF7 cells after 48 hrs by JC-1 staining based flow cytometry; type: functional, cell-based; in short: as §3
[22] = test system: MCF7; experiment: Induction of apoptosis in human MCF7 cells assessed as necrotic cells at 1.5 uM after 48 hrs by Annexin V-FITC/PI staining based flow cytometry (reference value: 0.19%); type: functional
[23] = test system: MCF7; experiment: Induction of apoptosis in human MCF7 cells assessed as necrotic cells at 3 uM after 48 hrs by Annexin V-FITC/PI staining based flow cytometry (reference value: 0.19%); type: functional
[24] = test system: MCF7; experiment: Induction of apoptosis in human MCF7 cells assessed as viable cells at 3 uM after 48 hrs by Annexin V-FITC/PI staining based flow cytometry (reference value: 93.72%); type: functional; conditions: MCF7, 48 h, read-out: Activity
[25] = test system: MCF7; experiment: Induction of apoptosis in human MCF7 cells assessed as necrotic cells at 0.75 uM after 48 hrs by Annexin V-FITC/PI staining based flow cytometry (reference value: 0.19%); type: functional
[26] = test system: MCF7; experiment: Induction of apoptosis in human MCF7 cells assessed as increase in caspase-3 level at 0.75 to 3 uM after 48 hrs by Western blot analysis; type: functional, cell-based; in short: as §2
[27] = test system: MCF7; experiment: Cell cycle arrest in human MCF7 cells assessed as accumulation at S phase at 1.5 uM after 48 hrs by propidium iodide staining based flow cytometry (reference value: 36.11%); type: functional
[28] = test system: MCF7; experiment: Induction of apoptosis in human MCF7 cells assessed as early apoptotic cells at 1.5 uM after 48 hrs by Annexin V-FITC/PI staining based flow cytometry (reference value: 4.10%); type: functional
[29] = test system: MCF7; experiment: Cell cycle arrest in human MCF7 cells assessed as accumulation at S phase at 3 uM after 48 hrs by propidium iodide staining based flow cytometry (reference value: 36.11%); type: functional
[30] = test system: MCF7; experiment: Induction of apoptosis in human MCF7 cells assessed as late apoptotic cells at 0.75 uM after 48 hrs by Annexin V-FITC/PI staining based flow cytometry (reference value: 1.99%); type: functional
[31] = test system: MCF7; experiment: Induction of apoptosis in human MCF7 cells after 48 hrs by Annexin V-FITC/PI staining based flow cytometry; type: functional, cell-based
[32] = test system: MCF7; experiment: Induction of apoptosis in human MCF7 cells assessed as viable cells at 0.75 uM after 48 hrs by Annexin V-FITC/PI staining based flow cytometry (reference value: 93.72%); type: functional; conditions: MCF7, 48 h, read-out: Activity
[33] = test system: MCF7; experiment: Induction of mitochondrial membrane depolarization in human MCF7 cells assessed as collapse of mitochondrial membrane potential at 0.75 uM after 48 hrs by JC-1 staining based flow cytometry (reference value: 1.61%); type: functional; in short: as §3
[34] = test system: MCF7; experiment: Cell cycle arrest in human MCF7 cells assessed as accumulation at G2/M phase at 0.75 uM after 48 hrs by propidium iodide staining based flow cytometry (reference value: 22.40%); type: functional
[35] = test system: MCF7; experiment: Cell cycle arrest in human MCF7 cells assessed as accumulation at G1 phase at 1.5 uM after 48 hrs by propidium iodide staining based flow cytometry (reference value: 41.49%); type: functional
[36] = test system: MCF7; experiment: Cell cycle arrest in human MCF7 cells assessed as accumulation at G1 phase after 48 hrs by propidium iodide staining based flow cytometry; type: functional

O=C(OCCCCCOc1ccc(-c2cc(=O)c3c(O)c4c(cc3o2)OCCO4)cc1)c1ccc(N(CCCl)CCCl)cc1
IC50 [1]: 45.7 µM | IC50 [2]: > 50 µM | IC50 [3]: > 50 µM | IC50 [4]: 34.7 µM

O=C(OCCCCCOc1ccc(-c2cc(=O)c3c(O)c(O)c(O)cc3o2)cc1)c1ccc(N(CCCl)CCCl)cc1
IC50 [1]: 4.59 µM | IC50 [2]: > 50 µM | IC50 [3]: 23.5 µM | IC50 [4]: 4.78 µM

O=C(OCCCOc1ccc(-c2cc(=O)c3c(O)c4c(cc3o2)OCCO4)cc1)c1ccc(N(CCCl)CCCl)cc1
IC50 [1]: > 50 µM | IC50 [2]: > 50 µM | IC50 [3]: 44.5 µM | IC50 [4]: 45 µM

O=C(O)CCCc1ccc(N(CCCl)CCCl)cc1 [CHLORAMBUCIL]
IC50 [1]: > 50 µM | IC50 [2]: > 50 µM | IC50 [3]: > 50 µM | IC50 [4]: > 50 µM

COc1cc2oc(-c3ccc(OCCCCOC(=O)c4ccc(N(CCCl)CCCl)cc4)cc3)cc(=O)c2c(O)c1OC
IC50 [1]: 25.7 µM | IC50 [2]: > 50 µM | IC50 [3]: 47.3 µM | IC50 [4]: > 50 µM

COc1cc2oc(-c3ccc(OCCCCCOC(=O)c4ccc(N(CCCl)CCCl)cc4)cc3)cc(=O)c2c(O)c1OC
IC50 [1]: 32.5 µM | IC50 [2]: > 50 µM | IC50 [3]: > 50 µM | IC50 [4]: > 50 µM

O=C(OCCCOc1ccc(-c2cc(=O)c3c(O)c(O)c(O)cc3o2)cc1)c1ccc(N(CCCl)CCCl)cc1
Activity [5]: 9.46% | Activity [6]: 59.49% | IC50 [1]: 7.96 µM | Activity [7]: Active | Activity [8]: 64.8% | Activity [9]: Dose-dependent effect | Activity [10]: Active | IC50 [2]: > 50 µM | viability at 1.5 µM [11]: 68.8% | Activity [12]: 26.73% | Activity [13]: 38.48% | Activity [14]: 44.16% | Activity [15]: 18.56% | Activity [16]: 43.48% | Activity [17]: 11.47% | Activity [18]: 12.07% | Activity [19]: Dose-dependent effect | IC50 [3]: > 50 µM | Activity [20]: 34.67% | Activity [21]: Dose-dependent effect | Activity [22]: 1.85% | Activity [23]: 3.26% | viability at 3 µM [24]: 31.5% | Activity [25]: 0.17% | Activity [26]: Active | Activity [27]: 30.44% | IC50 [4]: 1.5 µM | Activity [28]: 19.85% | Activity [29]: 29.04% | Activity [30]: 3.92% | Activity [31]: Dose-dependent effect | viability at 0.75 µM [32]: 83.8% | Activity [33]: 19.61% | Activity [34]: 21.17% | Activity [35]: 50.99% | Activity [36]: Dose-dependent effect

O=C(OCCCCOc1ccc(-c2cc(=O)c3c(O)c(O)c(O)cc3o2)cc1)c1ccc(N(CCCl)CCCl)cc1
IC50 [1]: 9.07 µM | IC50 [2]: > 50 µM | IC50 [3]: 21.5 µM | IC50 [4]: 3.55 µM

COc1cc2oc(-c3ccc(OCCCOC(=O)c4ccc(N(CCCl)CCCl)cc4)cc3)cc(=O)c2c(O)c1OC
IC50 [1]: 27.8 µM | IC50 [2]: > 50 µM | IC50 [3]: > 50 µM | IC50 [4]: > 50 µM

O=c1[nH]cc(F)c(=O)[nH]1 [FLUOROURACIL]
IC50 [1]: 18.7 µM | IC50 [3]: 2.05 µM | IC50 [4]: 27.9 µM

O=C(OCCCCOc1ccc(-c2cc(=O)c3c(O)c4c(cc3o2)OCCO4)cc1)c1ccc(N(CCCl)CCCl)cc1
IC50 [1]: 37.6 µM | IC50 [2]: > 50 µM | IC50 [3]: > 50 µM | IC50 [4]: > 50 µM
